For test [1], the target named is Rhodesain (Trypanosoma brucei rhodesiense) (UniProt Q95PM0). Briefly: Inhibition of Trypanosoma brucei rhodesiense rhodesain after 12 hrs by fluorescence spectroscopy-based on-bead assay. More on the design: concentration or dose not given beside the values. The note with it: concentration not given here. A digest of the protocol:
(§1)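 Library members on resin (PEGA, theoretical loading 0.40 mmol/g; added as DMSO suspension, 0.64 mM final inhibitor) preincubated with enzyme 12 h, then Cbz-Phe-Arg-AMC 40 μM added; AMC release followed by fluorescence (ex 380/em 460 nm). Kinetics compared with inhibitor-free amino-PEGA resin.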

A short description of test [2]: Inhibition of Plasmodium falciparum falcipain-2 after 12 hrs by fluorescence spectroscopy-based on-bead assay. The arrangement: concentration or dose not given beside the values. The note with it: concentration not given here. An outline of the steps:
as §1

The structures appear in SMILES notation. Peptide text beside a SMILES is read from it.

Rhodesain (Trypanosoma brucei rhodesiense), sequence (Q95PM0 1-450): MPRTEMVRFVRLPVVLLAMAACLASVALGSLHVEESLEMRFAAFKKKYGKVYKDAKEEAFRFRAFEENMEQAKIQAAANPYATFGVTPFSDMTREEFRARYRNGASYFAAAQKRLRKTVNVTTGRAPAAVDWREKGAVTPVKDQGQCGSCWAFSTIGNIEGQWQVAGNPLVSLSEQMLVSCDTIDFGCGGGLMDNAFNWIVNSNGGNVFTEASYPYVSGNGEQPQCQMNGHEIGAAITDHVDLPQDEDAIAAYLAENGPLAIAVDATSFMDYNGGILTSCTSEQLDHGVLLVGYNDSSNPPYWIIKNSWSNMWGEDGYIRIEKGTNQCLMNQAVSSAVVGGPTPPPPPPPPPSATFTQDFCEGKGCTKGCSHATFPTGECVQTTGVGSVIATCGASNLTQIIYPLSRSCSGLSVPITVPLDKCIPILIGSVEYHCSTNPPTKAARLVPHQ

One may read the inhibition as the percentage by which the read-out fell short of the control. Take `CC(C)[C@H](NC(=O)[C@H](C)NC(=O)[C@H](Cc1ccccc1)NC(=O)[C@H](C)NC(=O)/C=C/C(=O)N[C@@H](C)C(=O)NCC(=O)N[C@@H](Cc1ccccc1)C(=O)O)C(N)=O` (HELM PEPTIDE1{[C[C@H](NC(=O)/C=C/C(=O)[*:2])C(=O)NCC(=O)N[C@@H](Cc1ccccc1)C(=O)O].A.F.A.V.[am]}$$$$V2.0): the inhibition in test [1] came to 18%; in test [2], 51%.
In the case of `CC(C)C[C@H](NC(=O)[C@H](Cc1ccccc1)NC(=O)[C@H](C)NC(=O)/C=C/C(=O)N[C@@H](C)C(=O)NCC(=O)N[C@@H](Cc1ccccc1)C(=O)O)C(=O)N[C@H](C(N)=O)C(C)C` (HELM PEPTIDE1{[C[C@H](NC(=O)/C=C/C(=O)[*:2])C(=O)NCC(=O)N[C@@H](Cc1ccccc1)C(=O)O].A.F.L.V.[am]}$$$$V2.0), the inhibition is 66% in test [1] and 57% in test [2].
For `CC(C)[C@H](NC(=O)[C@@H](NC(=O)[C@H](Cc1ccccc1)NC(=O)[C@H](C)NC(=O)/C=C/C(=O)N[C@@H](C)C(=O)NCC(=O)N[C@@H](Cc1ccccc1)C(=O)O)C(C)C)C(N)=O` (HELM PEPTIDE1{[C[C@H](NC(=O)/C=C/C(=O)[*:2])C(=O)NCC(=O)N[C@@H](Cc1ccccc1)C(=O)O].A.F.V.V.[am]}$$$$V2.0) the same measures were 55% and 35%.
For `CC[C@H](C)[C@H](NC(=O)[C@H](C)NC(=O)/C=C/C(=O)N[C@@H](C)C(=O)NCC(=O)N[C@@H](Cc1ccccc1)C(=O)O)C(=O)N[C@@H](C)C(=O)N[C@H](C(N)=O)C(C)C` (HELM PEPTIDE1{[C[C@H](NC(=O)/C=C/C(=O)[*:2])C(=O)NCC(=O)N[C@@H](Cc1ccccc1)C(=O)O].A.I.A.V.[am]}$$$$V2.0) the same measures were 9% and 37%.
For `CC[C@H](C)[C@H](NC(=O)[C@H](C)NC(=O)/C=C/C(=O)N[C@@H](C)C(=O)NCC(=O)N[C@@H](Cc1ccccc1)C(=O)O)C(=O)N[C@@H](CC(C)C)C(=O)N[C@H](C(N)=O)C(C)C` (HELM PEPTIDE1{[C[C@H](NC(=O)/C=C/C(=O)[*:2])C(=O)NCC(=O)N[C@@H](Cc1ccccc1)C(=O)O].A.I.L.V.[am]}$$$$V2.0) the same measures were 49% and 54%.
Turning to `CC[C@H](C)[C@H](NC(=O)[C@H](C)NC(=O)/C=C/C(=O)N[C@@H](C)C(=O)NCC(=O)N[C@@H](Cc1ccccc1)C(=O)O)C(=O)N[C@H](C(=O)N[C@H](C(N)=O)C(C)C)C(C)C` (HELM PEPTIDE1{[C[C@H](NC(=O)/C=C/C(=O)[*:2])C(=O)NCC(=O)N[C@@H](Cc1ccccc1)C(=O)O].A.I.V.V.[am]}$$$$V2.0), the inhibition was determined as 34% in test [1] and 30% in test [2].
For `CC(C)C[C@H](NC(=O)[C@H](C)NC(=O)/C=C/C(=O)N[C@@H](C)C(=O)NCC(=O)N[C@@H](Cc1ccccc1)C(=O)O)C(=O)N[C@@H](C)C(=O)N[C@H](C(N)=O)C(C)C` (HELM PEPTIDE1{[C[C@H](NC(=O)/C=C/C(=O)[*:2])C(=O)NCC(=O)N[C@@H](Cc1ccccc1)C(=O)O].A.L.A.V.[am]}$$$$V2.0) the same measures were 31% and 62%.
For `CC(C)C[C@H](NC(=O)[C@H](C)NC(=O)/C=C/C(=O)N[C@@H](C)C(=O)NCC(=O)N[C@@H](Cc1ccccc1)C(=O)O)C(=O)N[C@H](C(=O)N[C@H](C(N)=O)C(C)C)C(C)C` (HELM PEPTIDE1{[C[C@H](NC(=O)/C=C/C(=O)[*:2])C(=O)NCC(=O)N[C@@H](Cc1ccccc1)C(=O)O].A.L.V.V.[am]}$$$$V2.0) the same measures were 59% and 40%.
For `CC(C)[C@H](NC(=O)[C@H](C)NC(=O)[C@@H](NC(=O)[C@H](C)NC(=O)/C=C/C(=O)N[C@@H](C)C(=O)NCC(=O)N[C@@H](Cc1ccccc1)C(=O)O)C1CCCCC1)C(N)=O` (HELM PEPTIDE1{[C[C@H](NC(=O)/C=C/C(=O)[*:2])C(=O)NCC(=O)N[C@@H](Cc1ccccc1)C(=O)O].A.[O=C([C@@H](N[*:1])C1CCCCC1)[*:2]].A.V.[am]}$$$$V2.0) the same measures were 26% and 38%.
`CC(C)C[C@H](NC(=O)[C@@H](NC(=O)[C@H](C)NC(=O)/C=C/C(=O)N[C@@H](C)C(=O)NCC(=O)N[C@@H](Cc1ccccc1)C(=O)O)C1CCCCC1)C(=O)N[C@H](C(N)=O)C(C)C` (HELM PEPTIDE1{[C[C@H](NC(=O)/C=C/C(=O)[*:2])C(=O)NCC(=O)N[C@@H](Cc1ccccc1)C(=O)O].A.[O=C([C@@H](N[*:1])C1CCCCC1)[*:2]].L.V.[am]}$$$$V2.0): the values for the inhibition in test [1] and in test [2] were 59% and 43%, respectively.
For `CC(C)[C@H](NC(=O)[C@@H](NC(=O)[C@@H](NC(=O)[C@H](C)NC(=O)/C=C/C(=O)N[C@@H](C)C(=O)NCC(=O)N[C@@H](Cc1ccccc1)C(=O)O)C1CCCCC1)C(C)C)C(N)=O` (HELM PEPTIDE1{[C[C@H](NC(=O)/C=C/C(=O)[*:2])C(=O)NCC(=O)N[C@@H](Cc1ccccc1)C(=O)O].A.[O=C([C@@H](N[*:1])C1CCCCC1)[*:2]].V.V.[am]}$$$$V2.0) the same measures were 34% and 57%.
For `CC(C)[C@H](NC(=O)[C@H](C)NC(=O)[C@@H](NC(=O)[C@H](C)NC(=O)/C=C/C(=O)N[C@@H](C)C(=O)NCC(=O)N[C@@H](Cc1ccccc1)C(=O)O)c1ccccc1)C(N)=O` (HELM PEPTIDE1{[C[C@H](NC(=O)/C=C/C(=O)[*:2])C(=O)NCC(=O)N[C@@H](Cc1ccccc1)C(=O)O].A.[Phg].A.V.[am]}$$$$V2.0) the same measures were 25% and 57%.
Regarding `CC(C)C[C@H](NC(=O)[C@@H](NC(=O)[C@H](C)NC(=O)/C=C/C(=O)N[C@@H](C)C(=O)NCC(=O)N[C@@H](Cc1ccccc1)C(=O)O)c1ccccc1)C(=O)N[C@H](C(N)=O)C(C)C` (HELM PEPTIDE1{[C[C@H](NC(=O)/C=C/C(=O)[*:2])C(=O)NCC(=O)N[C@@H](Cc1ccccc1)C(=O)O].A.[Phg].L.V.[am]}$$$$V2.0), the inhibition in test [1] came to 72%; in test [2], 55%.
For `CC(C)[C@H](NC(=O)[C@@H](NC(=O)[C@@H](NC(=O)[C@H](C)NC(=O)/C=C/C(=O)N[C@@H](C)C(=O)NCC(=O)N[C@@H](Cc1ccccc1)C(=O)O)c1ccccc1)C(C)C)C(N)=O` (HELM PEPTIDE1{[C[C@H](NC(=O)/C=C/C(=O)[*:2])C(=O)NCC(=O)N[C@@H](Cc1ccccc1)C(=O)O].A.[Phg].V.V.[am]}$$$$V2.0) the same measures were 50% and 38%.
For `CC(C)[C@H](NC(=O)[C@H](C)NC(=O)[C@H](Cc1ccccc1)NC(=O)[C@H](Cc1ccccc1)NC(=O)/C=C/C(=O)N[C@@H](C)C(=O)NCC(=O)N[C@@H](Cc1ccccc1)C(=O)O)C(N)=O` (HELM PEPTIDE1{[C[C@H](NC(=O)/C=C/C(=O)[*:2])C(=O)NCC(=O)N[C@@H](Cc1ccccc1)C(=O)O].F.F.A.V.[am]}$$$$V2.0) the same measures were 37% and 30%.
Regarding `CC(C)C[C@H](NC(=O)[C@H](Cc1ccccc1)NC(=O)[C@H](Cc1ccccc1)NC(=O)/C=C/C(=O)N[C@@H](C)C(=O)NCC(=O)N[C@@H](Cc1ccccc1)C(=O)O)C(=O)N[C@H](C(N)=O)C(C)C` (HELM PEPTIDE1{[C[C@H](NC(=O)/C=C/C(=O)[*:2])C(=O)NCC(=O)N[C@@H](Cc1ccccc1)C(=O)O].F.F.L.V.[am]}$$$$V2.0), the inhibition was 54% in test [1] and 47% in test [2].
For `CC(C)[C@H](NC(=O)[C@@H](NC(=O)[C@H](Cc1ccccc1)NC(=O)[C@H](Cc1ccccc1)NC(=O)/C=C/C(=O)N[C@@H](C)C(=O)NCC(=O)N[C@@H](Cc1ccccc1)C(=O)O)C(C)C)C(N)=O` (HELM PEPTIDE1{[C[C@H](NC(=O)/C=C/C(=O)[*:2])C(=O)NCC(=O)N[C@@H](Cc1ccccc1)C(=O)O].F.F.V.V.[am]}$$$$V2.0) the same measures were 38% and 37%.
As for `CC[C@H](C)[C@H](NC(=O)[C@H](Cc1ccccc1)NC(=O)/C=C/C(=O)N[C@@H](C)C(=O)NCC(=O)N[C@@H](Cc1ccccc1)C(=O)O)C(=O)N[C@@H](C)C(=O)N[C@H](C(N)=O)C(C)C` (HELM PEPTIDE1{[C[C@H](NC(=O)/C=C/C(=O)[*:2])C(=O)NCC(=O)N[C@@H](Cc1ccccc1)C(=O)O].F.I.A.V.[am]}$$$$V2.0), the values for the inhibition in test [1] and in test [2] were 40% and 29%, respectively.
For `CC[C@H](C)[C@H](NC(=O)[C@H](Cc1ccccc1)NC(=O)/C=C/C(=O)N[C@@H](C)C(=O)NCC(=O)N[C@@H](Cc1ccccc1)C(=O)O)C(=O)N[C@@H](CC(C)C)C(=O)N[C@H](C(N)=O)C(C)C` (HELM PEPTIDE1{[C[C@H](NC(=O)/C=C/C(=O)[*:2])C(=O)NCC(=O)N[C@@H](Cc1ccccc1)C(=O)O].F.I.L.V.[am]}$$$$V2.0) the same measures were 61% and 51%.
For the compound `CC[C@H](C)[C@H](NC(=O)[C@H](Cc1ccccc1)NC(=O)/C=C/C(=O)N[C@@H](C)C(=O)NCC(=O)N[C@@H](Cc1ccccc1)C(=O)O)C(=O)N[C@H](C(=O)N[C@H](C(N)=O)C(C)C)C(C)C` (HELM PEPTIDE1{[C[C@H](NC(=O)/C=C/C(=O)[*:2])C(=O)NCC(=O)N[C@@H](Cc1ccccc1)C(=O)O].F.I.V.V.[am]}$$$$V2.0), the inhibition in test [1] worked out at 43%; in test [2] it was 45%.
In the case of `CC(C)C[C@H](NC(=O)[C@H](Cc1ccccc1)NC(=O)/C=C/C(=O)N[C@@H](C)C(=O)NCC(=O)N[C@@H](Cc1ccccc1)C(=O)O)C(=O)N[C@@H](C)C(=O)N[C@H](C(N)=O)C(C)C` (HELM PEPTIDE1{[C[C@H](NC(=O)/C=C/C(=O)[*:2])C(=O)NCC(=O)N[C@@H](Cc1ccccc1)C(=O)O].F.L.A.V.[am]}$$$$V2.0), the inhibition in test [1] is 49%; in test [2], 45%.
With `CC(C)C[C@H](NC(=O)[C@H](Cc1ccccc1)NC(=O)/C=C/C(=O)N[C@@H](C)C(=O)NCC(=O)N[C@@H](Cc1ccccc1)C(=O)O)C(=O)N[C@@H](CC(C)C)C(=O)N[C@H](C(N)=O)C(C)C` (HELM PEPTIDE1{[C[C@H](NC(=O)/C=C/C(=O)[*:2])C(=O)NCC(=O)N[C@@H](Cc1ccccc1)C(=O)O].F.L.L.V.[am]}$$$$V2.0), the inhibition in test [1] turned out to be 69%; in test [2], 62%.

The values above are taken from ChEMBL document CHEMBL1155459, “On-bead screening of a combinatorial fumaric acid derived peptide library yields antiplasmodial cysteine protease inhibitors with unusual peptide sequences” (J Med Chem, 2009).
